SENP6 block: blocks the human protease SENP6 | Q9GZR1 | Recombinant SENP6 catalytic domain, aminoluciferin luminescence | inhibition, % at 10 µM | 330,000 tested, 1.8% active;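 active = inhibition above about 50% at the single tested dose, limit read from the data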
SENP8 block-1: inhibitors of human SENP8 protease; AID 602440; 360,000 tested, 0.64% active; recombinant SENP8, Nedd8 substrate fluorescence; inhibition, % at 20 µM; Q96LD8; in the data active = inhibition mostly above about 40%, no sharp cut-off; inactive = mostly below about 27%
Target sequence (Q96LD8 whole entry, looked up): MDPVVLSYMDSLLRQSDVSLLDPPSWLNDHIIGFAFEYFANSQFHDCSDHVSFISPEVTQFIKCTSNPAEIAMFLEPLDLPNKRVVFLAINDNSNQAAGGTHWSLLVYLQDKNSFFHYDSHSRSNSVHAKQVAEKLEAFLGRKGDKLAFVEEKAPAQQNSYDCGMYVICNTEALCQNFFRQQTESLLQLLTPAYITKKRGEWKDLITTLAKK
SENP1 FRET inh: blocks the human SENP1 SUMO protease catalytic domain; 360,000 tested, 0.21% active; recombinant SENP1 catalytic domain, CyPet-SUMO1-YPet FRET cleavage; Q9P0U3; AID 624204; inhibition, % at 10 µM;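 active = inhibition at least 30% at 10 µM, raw YFP signal under a set limit, fluorescence ratio 0.5 to 1.5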
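material = recombinant human SENP1 catalytic domain, His6-tagged | quantity = 20 pM enzyme | reagent = 25 nM SUMO1 FRET substrate | compound dosing = 10 µM single point, 0.5% DMSO | timing = 50 min enzyme reaction, room temperature, light-protected | detection = FRET, CFP and YFP emission | control set = no-enzyme low, enzyme-DMSO high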
SENP8 block-2: blocks the human protease SENP8 | Q96LD8 | purified SENP8, Z-RLRGG-aminoluciferin cleavage, luminescence | inhibition, % at 10 µM | 330,000 tested, 1.2% active; in the data active = inhibition above about 50%
SENP7 inh: SENP7 protease inhibition; Q9BQF6; recombinant SENP7, Z-RLRGG-aminoluciferin luminescence, 40 min; inhibition, % at 5 µM; 330,000 tested, 1.5% active; AID 434973;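 active = inhibition above about 50% at the single test dose, limit read from the data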
Target sequence (Q9BQF6 706-1050 limits assumed): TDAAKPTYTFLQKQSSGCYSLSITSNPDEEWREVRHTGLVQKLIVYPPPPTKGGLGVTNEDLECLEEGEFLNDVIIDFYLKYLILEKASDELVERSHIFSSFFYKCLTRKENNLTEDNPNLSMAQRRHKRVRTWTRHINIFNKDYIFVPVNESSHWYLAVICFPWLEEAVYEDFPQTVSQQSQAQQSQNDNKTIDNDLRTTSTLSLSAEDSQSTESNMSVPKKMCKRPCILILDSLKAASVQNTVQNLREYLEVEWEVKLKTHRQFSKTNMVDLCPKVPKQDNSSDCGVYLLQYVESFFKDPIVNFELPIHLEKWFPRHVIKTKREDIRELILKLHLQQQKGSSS
CendR NRP1 mod: NRP-1/CendR interaction modulation | FAM-RPARPAR peptide binding to NRP-1, fluorescence polarization | inhibition, % at 25 µM | 360,000 tested, 0.85% active;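 active = inhibition or corrected inhibition above about 18%, plus a signal ratio from 0.5 to 1.5, limit read from the data, passing the limit was not always enough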
Large screens that a line does not name were inactive. Compounds with a hit are over-represented: about 3.3% of the library has one in this group of screens.

Cc1ccc(/C=C/C(=O)OCC(=O)N(C)c2c(N)n(Cc3ccccc3)c(=O)[nH]c2=O)o1	none (no result: SENP6 block, SENP8 block-2, SENP7 inh)
Cc1ccc(NC2C(=O)NC(=O)NC2=O)cc1	SENP8 block-1 72.5 (no result: SENP6 block, SENP8 block-2, SENP7 inh)
CCCN1CCC(NC(=O)Nc2ccc(OC)c(OC)c2)CC1	CendR NRP1 mod 49.1
COc1ccc(CN(C2CC2)S(=O)(=O)c2ccccc2Br)cc1	none (no result: SENP6 block, SENP8 block-2)
O=C(Nc1ccccc1)OCCc1ccccc1	none (no result: SENP6 block, SENP8 block-2, SENP7 inh)
CC1CCc2[nH]c3ccc(C(=O)NCCCOC(C)C)cc3c2C1 (stereo unspecified)	CendR NRP1 mod 34.8
O=C1C=C(N2CCOCC2)c2cccc3cccc1c23	CendR NRP1 mod 28 (no result: SENP6 block, SENP8 block-2, SENP7 inh)
O=C(Nc1cccc([N+](=O)[O-])c1)c1ccc(-c2ccccc2)cc1	none
COc1ccc(Cl)cc1NC(=O)c1[nH]nc(OC)c1[N+](=O)[O-]	none
Cc1cc2nc(-c3ccccc3)c(CC(C)(C)C)n2c(C)c1Br	none (no result: SENP6 block, SENP8 block-2, SENP7 inh)
COc1ccc(/C=C/C(=O)Nc2ccccc2C(=O)O)cc1OC	SENP6 block 72.2, SENP8 block-2 62.7
O=C(CSc1nnc(NC(=O)c2ccc3c(c2)OCO3)s1)NCc1ccco1	SENP7 inh 64.5
CN1C(=O)/C(=C/c2cccc([N+](=O)[O-])c2)C(=O)N1c1ccccc1	SENP8 block-1 44.8
COc1ccc(N(C)S(=O)(=O)c2c(C)noc2C)c(OC)c1	none
C=CCN1C=C2C(=O)C(C)(OC(=O)CCC(=O)OC)C(=O)C=C2C=C1C1CC1 (stereo unspecified)	CendR NRP1 mod 38
COc1ccc2c(c1OC)C(=O)O[C@@H]2[C@H]1c2c(cc3c(c2OC)OCO3)CCN1C	SENP8 block-1 44.0
CCn1c(N)c(C(=O)NCc2cccnc2)sc1=S	CendR NRP1 mod 26
O=C(c1ccc(Br)o1)N1CCc2ccccc21	SENP6 block 94, SENP8 block-2 93, SENP7 inh 95 (no result: SENP8 block-1, SENP1 FRET inh, CendR NRP1 mod)
FC(F)(F)c1cc(Cc2nc3ccccc3n2C(CCc2ccccc2)c2nc3ccccc3[nH]2)cc(C(F)(F)F)c1 (stereo unspecified)	none (no result: SENP6 block, SENP8 block-2, SENP7 inh)
CCOC(=O)CCCCCC(=O)Nc1ccc2c(c1)C(=O)N([C@@H](C)CO)C[C@@H](C)[C@H](CN(C)C(=O)Nc1ccccc1)OCCCC[C@H](C)O2	none (no result: SENP6 block, SENP8 block-2, SENP7 inh)
CCOc1ccc(CCNS(=O)(=O)c2cn(C)cn2)cc1OCC	none
COc1ccc(C(=O)/C=C/Nc2ccccn2)c(OC)c1	none
C[n+]1cccc(NC(=O)c2ccccc2)c1	none (no result: SENP6 block, SENP8 block-2, SENP7 inh)
CN(CC(=O)NNC(=O)c1cccnc1)S(=O)(=O)c1cc(Cl)ccc1Cl	CendR NRP1 mod 40
COC(=O)CCC(=O)OC1(C)C(=O)C=C2C=C(C3CC3)N(c3ccccc3)C=C2C1=O (stereo unspecified)	none
N=C(N)c1ccc(N=Nc2c(O)ccc3c2[nH]c2ccccc23)cc1	CendR NRP1 mod 72 (no result: SENP6 block, SENP8 block-2, SENP7 inh)
O=C(COC(=O)CNC(=O)c1ccco1)Nc1ncc(Cl)cc1Cl	none
Cc1cccc(CN2CCN(C3CN(Cc4cn(Cc5cccc(Cl)c5)nn4)S(=O)(=O)C3)CC2)c1 (stereo unspecified)	CendR NRP1 mod 23.0 (no result: SENP6 block, SENP8 block-2, SENP7 inh)
CN(C)c1ccc(C=c2c3cc([N+](=O)[O-])ccc3n3c2cc(-c2ccccc2)[n+]3C)cc1	SENP8 block-1 51.0 (no result: SENP6 block, SENP8 block-2, SENP7 inh)
CCCCN(C)CCNC(=O)c1cc2cc3ccc(OC)cc3nc2o1	CendR NRP1 mod 21.1
C=CCN1C(=O)/C(=C/c2ccc(OC(C)=O)c(OCC)c2[N+](=O)[O-])SC1=S	SENP8 block-1 65.3 (no result: SENP6 block, SENP8 block-2, SENP7 inh)
O=C(O)c1ccc(/C=N/Nc2ccc(S(=O)(=O)N3CCCC3)cc2[N+](=O)[O-])cc1	none
COc1nc(-c2ccccc2)ccc1-c1noc(-c2ccccc2F)n1	none
CC(C)CNc1oc(-c2ccccc2Cl)nc1C#N	CendR NRP1 mod 25.7
O=C(NN1C(=O)C2C3c4ccccc4C(c4ccccc43)C2C1=O)c1ccccc1 (stereo unspecified)	none
COc1cc(NC(=O)c2ccc3nsnc3c2)cc(OC)c1OC	none
CC(=O)c1c(C)oc2c1C(=O)c1ccccc1C2=O	SENP8 block-1 40.9 (no result: SENP6 block, SENP8 block-2, SENP7 inh)
Cc1cc2c(cc1C)NC(=O)C(C)CN2 (stereo unspecified)	none (no result: SENP6 block, SENP8 block-2, SENP7 inh)
O=C(/C=C/c1cccc(Br)c1)OCC(=O)N1CCN(c2ccccc2)CC1	CendR NRP1 mod 27
CCOC(=O)c1ccc2[nH]c(C)c(C)c2c1	CendR NRP1 mod 45.5
O=C(COc1ccccc1F)Nc1cc(S(=O)(=O)Nc2cccc(Cl)c2)ccc1O	CendR NRP1 mod 25.0
O[C@@H]1C[C@H](c2ccc(Cl)cc2)N(Cc2cccs2)C[C@H]1n1cc(-c2ccc(F)cc2)nn1	none (no result: SENP6 block, SENP8 block-2, SENP7 inh)
Cn1c(/C=C/c2ccccc2[N+](=O)[O-])nc2ccccc2c1=O	none
N#C/C(=C\c1cccn1S(=O)(=O)c1cccc([N+](=O)[O-])c1)S(=O)(=O)c1ccc(F)cc1	none (no result: SENP6 block, SENP8 block-2, SENP7 inh)
Cc1nn(-c2ccccc2)c(C)c1/C=N/NC(=O)CSc1nnc(-c2ccccc2)n1-c1ccc(Cl)cc1	none
Cc1ccc(S(=O)(=O)N2CCC(C(N)=O)CC2)cc1[N+](=O)[O-]	CendR NRP1 mod 27.2
CCc1c(O)nc(SCC(=O)Nc2ccc(Cl)cc2)n(-c2ccccc2)c1=O	none (no result: SENP6 block, SENP8 block-2, SENP7 inh)
CN(Cc1ccc2c(c1)CCCN2C)C(=O)[C@H]1O[C@@H](n2ccc(=O)[nH]c2=O)[C@H](O)[C@@H]1O	CendR NRP1 mod 27.4 (no result: SENP6 block, SENP8 block-2, SENP7 inh)
Cc1cccc(CCN2CCN=C2Nc2ccccc2)c1	CendR NRP1 mod 27
CCOC(=O)C1=CCN(S(=O)(=O)c2ccccc2C)C1c1ccc(Cl)cc1 (stereo unspecified)	none (no result: SENP6 block, SENP8 block-2, SENP7 inh)
O=C(O)CCNc1ccc2c(c1)OCCO2	CendR NRP1 mod 46.5
O=C(CN1CCN(S(=O)(=O)c2ccc(F)cc2)CC1)Nc1ccccc1C(=O)NC1CC1	CendR NRP1 mod 25.9
CC(C)(C)OC(=O)N(CCc1ccccc1)Cc1ccccc1OCc1ccc(NC(=O)C2CCCC2)cc1	none (no result: SENP6 block, SENP8 block-2, SENP7 inh)
COc1c2c(c3c(c1OC)c(=O)c1ccccc1n3C)OCO2	CendR NRP1 mod 25.8 (no result: SENP6 block, SENP8 block-2, SENP7 inh)
Cc1nnc(SCC(=O)Nc2sccc2C#N)s1	none
COc1ccc(C(=O)N[C@H](C(=O)Nc2nc3c(s2)CCCC3)C(C)C)cc1	CendR NRP1 mod 26
CC(C)(C)OC(=O)C[C@H]1C/C=C\C[C@@H](CC(=O)N[C@@H](CO)Cc2ccccc2)C(=O)NCCOC1=O	CendR NRP1 mod 35.9
C=C(CC[C@@H](O)C(C)(C)O)[C@H]1CC[C@]2(C)[C@@H]1CCC1[C@@]3(C)CCC(=O)C(C)(C)C3CC[C@]12C (stereo partly specified)	CendR NRP1 mod 27.6
CCOC(=O)c1c(C)oc2cc(Br)c(OC(=O)N3CCOCC3)cc12	CendR NRP1 mod 26.0
CCN1C(=NCCc2ccccn2)N[C@@H](c2cccc(C(F)(F)F)c2)C(C(=O)OC)=C1C	CendR NRP1 mod 21
